{"source": "the RNAGym collection of RNA variant scans (doi:10.1126/science.aae0568)", "parents": {"B1": {"name": "tRNA (parent)", "chain": "GUUCCGUUGGCGUAAUGGUAACGCGUCUCCCUCCUAAGGAGAAGACUGCGGGUUCGAGUCCCGUACGGAACG"}}, "note": "This sample holds only a part of the variants without activity."}
{"variants_of": "B1", "experiment": "yeast fitness relative to wild type (ratio to wild type); higher = fitter; tRNA-Arg(CCU), competitive growth, 37 C, YPD", "how_it_was_run": "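Variants of the tRNA-Arg(CCU) gene were chemically synthesised with a 3% per-site mutation rate across 69 sites and placed at the native genomic locus in Saccharomyces cerevisiae. Six parallel replicates of the pooled strains were competed in YPD at 37°C for 24 hours, and gene amplicons from the start and end populations were read by 100-nucleotide paired-end sequencing. Darwinian fitness relative to wild type was derived from changes in genotype frequencies. Genotypes required ≥ 100 starting reads, and estimates < 0.5 were set to 0.5.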"}
{"variant": "C4A C5G C66U A70G", "yeast fitness": "≤ 0.5"}
{"variant": "C4A A20U A43U", "yeast fitness": "≤ 0.5"}
{"variant": "U3G G50C", "yeast fitness": 0.699}
{"variant": "C4A C5U C24G A45U", "yeast fitness": 0.649}
{"variant": "C4A A45C", "yeast fitness": 0.754}
{"variant": "C4A A21C C22U", "yeast fitness": 0.651}
{"variant": "C4A C5A C66A A69C", "yeast fitness": "≤ 0.5"}
{"variant": "U3G U26A", "yeast fitness": 0.944}
{"variant": "C4A A20C C34A G39C A43U", "yeast fitness": 0.512}
{"variant": "C4A A43U C62U", "yeast fitness": 0.791}
{"variant": "C4A C5A C34A C46U A65C", "yeast fitness": "≤ 0.5"}
{"variant": "U3G G17A C30U A69U", "yeast fitness": "≤ 0.5"}
{"variant": "C4A A36G G44U G51C A65U", "yeast fitness": "≤ 0.5"}
{"variant": "U3G U8C A15G C24G G50A C55U", "yeast fitness": "≤ 0.5"}
{"variant": "U3G U7A G9A A69U", "yeast fitness": "≤ 0.5"}
{"variant": "U3G U8C G68C", "yeast fitness": "≤ 0.5"}
{"variant": "C4A A20U C66U", "yeast fitness": "≤ 0.5"}
{"variant": "U3G U28G", "yeast fitness": 0.661}
{"variant": "C4A A20G U28G G68C A70C", "yeast fitness": "≤ 0.5"}
{"variant": "C4A A14G A36C U59A", "yeast fitness": 0.686}
{"variant": "U3G U8C C61G G63C", "yeast fitness": "≤ 0.5"}
{"variant": "U3G C62U", "yeast fitness": 0.873}
{"variant": "U3G G68A", "yeast fitness": 0.851}
{"variant": "C4A A14U A20C U28G A70U", "yeast fitness": "≤ 0.5"}
{"variant": "C4A C5U C34U", "yeast fitness": "≤ 0.5"}
{"variant": "U3G U8A C31A A69C A70G", "yeast fitness": "≤ 0.5"}
{"variant": "C4A A36C C49U A57G", "yeast fitness": "≤ 0.5"}
{"variant": "U3G U8C A43C", "yeast fitness": "≤ 0.5"}
{"variant": "C4A C5G U19A C46U A69U", "yeast fitness": 0.574}
{"variant": "U3G C62U A70U", "yeast fitness": 0.551}
{"variant": "C4A A20G G48A A69C", "yeast fitness": "≤ 0.5"}
{"variant": "C4A A15C C55U", "yeast fitness": 0.58}
{"variant": "U3G U8G U19A A69C", "yeast fitness": "≤ 0.5"}
{"variant": "C4A A14C C60G C66U G68A", "yeast fitness": 0.561}
{"variant": "U3G G67A", "yeast fitness": 0.846}
{"variant": "C4A A40G A65G", "yeast fitness": 0.533}
{"variant": "U3G U8C G50C G68C", "yeast fitness": "≤ 0.5"}
{"variant": "U3G U8C", "yeast fitness": 0.681}
{"variant": "U3G G48C", "yeast fitness": 1.06}
{"variant": "C4A A42U G68C", "yeast fitness": "≤ 0.5"}
{"variant": "C4A A20G G44C A45G", "yeast fitness": 0.506}
{"variant": "C4A A21U G52A", "yeast fitness": "≤ 0.5"}
{"variant": "C4A C5U U19A A42G", "yeast fitness": "≤ 0.5"}
{"variant": "C4A A14G C30G A45G", "yeast fitness": 0.758}
{"variant": "C4A A20G A37U C61A", "yeast fitness": "≤ 0.5"}
{"variant": "C4A A14G A20U C49A", "yeast fitness": 0.87}
{"variant": "C4A A43U", "yeast fitness": 0.841}
{"variant": "C4A A15C U28C C34G", "yeast fitness": "≤ 0.5"}
{"variant": "C4A A14G C24U U32G A42U A43G C66U", "yeast fitness": "≤ 0.5"}
{"variant": "C4A C5G A20C A40U A65C", "yeast fitness": "≤ 0.5"}
{"variant": "C4A A40C G41C", "yeast fitness": "≤ 0.5"}
{"variant": "U3G G10C U26C", "yeast fitness": "≤ 0.5"}
{"variant": "C4A A14C A70G", "yeast fitness": "≤ 0.5"}
{"variant": "U3G G12C U19C C60U", "yeast fitness": "≤ 0.5"}
{"variant": "C4A A20U C30U", "yeast fitness": "≤ 0.5"}
{"variant": "U3G G17C A42U C62U", "yeast fitness": "≤ 0.5"}
{"variant": "C4A C5G A36U G63A", "yeast fitness": "≤ 0.5"}
{"variant": "C4A C5A U28G C31G U47C A57U A70G", "yeast fitness": "≤ 0.5"}
{"variant": "C4A C5U C24G", "yeast fitness": "≤ 0.5"}
{"variant": "U3G G9C", "yeast fitness": 0.573}
{"variant": "U3G G17C C31A U35C A45U", "yeast fitness": "≤ 0.5"}
{"variant": "U3G G18A U28A", "yeast fitness": 0.613}
{"variant": "C4A C5A A42U A57C C61U A65U", "yeast fitness": "≤ 0.5"}
{"variant": "C4A C5A G41C G56A C62U A65C", "yeast fitness": "≤ 0.5"}
{"variant": "U3G U35C A43U U54A A57C", "yeast fitness": "≤ 0.5"}
{"variant": "C4A A45U C62U G68A", "yeast fitness": 0.562}
{"variant": "C4A C5G C27U U53A A69U", "yeast fitness": "≤ 0.5"}
{"variant": "U3G U26A A70C", "yeast fitness": 1.27}
{"variant": "C4A C5U C27U A37G", "yeast fitness": "≤ 0.5"}
{"variant": "C4A C5G C30A", "yeast fitness": "≤ 0.5"}
{"variant": "C4A A14U", "yeast fitness": 0.698}
{"variant": "C4A A14G", "yeast fitness": 0.72}
{"variant": "U3G G17C C33A U53G U54A", "yeast fitness": "≤ 0.5"}
{"variant": "C4A A37U G50C", "yeast fitness": "≤ 0.5"}
{"variant": "C4A A21G C27U", "yeast fitness": 0.686}
{"variant": "C4A A15C A43G", "yeast fitness": "≤ 0.5"}
{"variant": "C4A A20U U28A C31U A65U", "yeast fitness": "≤ 0.5"}
{"variant": "C4A A14G G63A", "yeast fitness": "≤ 0.5"}
{"variant": "C4A C5A C11U A20U A69C", "yeast fitness": "≤ 0.5"}
{"variant": "C4A C5A C22A U28G C33G A57G C62A", "yeast fitness": "≤ 0.5"}
{"variant": "U3G U8A G18C", "yeast fitness": 0.63}
{"variant": "C4A C5U A57U U59C", "yeast fitness": "≤ 0.5"}
{"variant": "U3G U8C A70C", "yeast fitness": 0.59}
